Data as given in ChEMBL document CHEMBL4043106, “Selective opioid growth factor receptor antagonists based on a stilbene isostere” (Bioorg Med Chem, 2017).
The source made the active and inactive calls. The calls are words filed in the database; no cut-off is given here.

What was measured:
Chlorocebus aethiops [1] = species on record: Chlorocebus aethiops; assay: Antagonist activity at OGFR in African green monkey COS7 cells harboring OGF assessed as increase in cell growth at 1 uM after 72 hrs by hemacytometric method
How it was run: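 COS-7 cells grown in DMEM with 10% fetal calf serum and antibiotics at 37°C, 5% CO2. Seeded at 20,000 cells/well and counted 24 h later as time 0. Treated with 1 μM compound or sterile water vehicle; growth counted at 72 h.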

[2] = biological target: T1, Kappa-type opioid receptor (Homo sapiens, UniProt P41145); assay: Agonist activity at kappa opioid receptor (unknown origin) up to 10 uM by GTPgammaS functional assay
How it was run: (§1)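 GTPγS functional assay at KOR, DOR and MOR, run in both agonist and antagonist modes, with test concentrations up to 10 μM.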

[3] = biological target: Delta-type opioid receptor (Homo sapiens) (UniProt P41143); assay: Agonist activity at delta opioid receptor (unknown origin) up to 10 uM by GTPgammaS functional assay; how it was run: as §1
Mu-type opioid receptor [4] = biological target: T2, Mu-type opioid receptor (Homo sapiens, UniProt P35372); assay: Agonist activity at mu opioid receptor (unknown origin) up to 10 uM by GTPgammaS functional assay; how it was run: as §1
[5] = biological target: T1, Kappa-type opioid receptor; assay: Antagonist activity at kappa opioid receptor (unknown origin) up to 10 uM by GTPgammaS functional assay; how it was run: as §1
[6] = biological target: Delta-type opioid receptor (Homo sapiens) (UniProt P41143); assay: Antagonist activity at delta opioid receptor (unknown origin) up to 10 uM by GTPgammaS functional assay; how it was run: as §1
Mu-type opioid receptor [7] = biological target: T2, Mu-type opioid receptor; assay: Antagonist activity at mu opioid receptor (unknown origin) up to 10 uM by GTPgammaS functional assay; how it was run: as §1
[8] = biological target: T1, Kappa-type opioid receptor; assay: Agonist activity at human kappa opioid receptor assessed as beta-arrestin recruitment up to 5 uM after 180 mins by chemiluminescence assay; details: 3 h
How it was run: (§2)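 Commercial β-arrestin kit using cells transfected with human MOR, DOR or KOR. Cells plated and held 48 h at 37°C in 5% CO2. Compound added for 180 min at 37°C, starting at 5 μM with 1:3 serial dilutions. Reference agonists were DADLE (DOR), Met5-enkephalin (MOR) and dynorphin A (KOR). Detection reagent then added for 1 h at room temperature in the dark; chemiluminescence read.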

[9] = biological target: Delta-type opioid receptor (Homo sapiens) (UniProt P41143); assay: Agonist activity at human delta opioid receptor assessed as beta-arrestin recruitment up to 5 uM after 180 mins by chemiluminescence assay; how it was run: as §2
Mu-type opioid receptor [10] = biological target: T2, Mu-type opioid receptor; assay: Agonist activity at human mu opioid receptor assessed as beta-arrestin recruitment up to 5 uM after 180 mins by chemiluminescence assay; how it was run: as §2
Chlorocebus aethiops [11] = species on record: Chlorocebus aethiops; assay: Antagonist activity at OGFR in African green monkey COS7 cells harboring OGF assessed as increase in cell growth at 1 uM after 72 hrs by BrdU incorporation assay
How it was run: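 COS-7 cells on coverslips exposed to compound (1 μM) for 24 h. BrdU added in fresh DMEM for 3 h, then cells stained with DAPI counterstain. At least 100 cells per treatment scored blind for BrdU incorporation; growth evaluated at 72 h.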

[12] = biological target: T3, Opioid growth factor receptor (Homo sapiens) (UniProt Q9NZT2); assay: Antagonist activity at OGFR in human SKOV3 cells assessed as increase in cell growth at 10 uM after 24 hrs by hemacytometric method; format: cell-based
T3 sequence (whole entry): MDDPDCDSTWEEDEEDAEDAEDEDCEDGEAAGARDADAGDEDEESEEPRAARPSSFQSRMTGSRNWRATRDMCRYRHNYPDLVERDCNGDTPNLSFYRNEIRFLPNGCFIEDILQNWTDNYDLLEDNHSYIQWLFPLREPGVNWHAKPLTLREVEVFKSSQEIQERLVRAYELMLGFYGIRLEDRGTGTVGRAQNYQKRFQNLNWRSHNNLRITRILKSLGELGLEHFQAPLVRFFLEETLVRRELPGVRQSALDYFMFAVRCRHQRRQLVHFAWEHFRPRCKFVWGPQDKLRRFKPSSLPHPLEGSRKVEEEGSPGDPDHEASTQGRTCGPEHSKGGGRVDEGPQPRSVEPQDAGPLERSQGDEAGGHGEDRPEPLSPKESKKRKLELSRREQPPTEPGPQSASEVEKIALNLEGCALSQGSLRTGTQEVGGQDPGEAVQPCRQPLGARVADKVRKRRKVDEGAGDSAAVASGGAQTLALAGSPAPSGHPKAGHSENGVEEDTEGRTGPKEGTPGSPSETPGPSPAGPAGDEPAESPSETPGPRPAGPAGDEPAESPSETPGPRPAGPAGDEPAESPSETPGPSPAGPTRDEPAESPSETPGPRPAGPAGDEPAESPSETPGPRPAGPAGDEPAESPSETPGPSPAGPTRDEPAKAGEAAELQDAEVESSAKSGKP
How it was run: (§3)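 SKOV-3 ovarian cancer cells in RPMI 1640 with 10% fetal calf serum and antibiotics at 37°C, 5% CO2. Seeded at 20,000 cells/well and counted after 24 h for time 0. Compound or sterile water given either continuously (24 h daily) or pulsed for 6 h every 48 h. Cells counted at 96 and 120 h; concentration series used for the dose-response.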

[13] = biological target: T3, Opioid growth factor receptor (Homo sapiens); assay: Antagonist activity at OGFR in human SKOV3 cells assessed as cell growth inhibition at 10 uM treated as pulsed dose of 6 hrs every other day by hemacytometric method; format: cell-based; how it was run: as §3
[14] = biological target: T3, Opioid growth factor receptor (Homo sapiens); assay: Antagonist activity at OGFR in human SKOV3 cells assessed as increase in cell growth at 0.1 to 10 uM treated continuously for 24 hrs measured at 120 hrs post dose by hemacytometric method; format: cell-based; how it was run: as §3
[15] = biological target: T3, Opioid growth factor receptor (Homo sapiens); assay: Antagonist activity at OGFR in human SKOV3 cells assessed as cell growth inhibition at 5 to 10 uM treated as pulsed dose of 6 hrs every other day measured at 120 hrs post dose by hemacytometric method; format: cell-based; how it was run: as §3
[16] = biological target: T3, Opioid growth factor receptor (Homo sapiens); assay: Antagonist activity at OGFR in human SKOV3 cells assessed as cell growth inhibition at 10 uM treated as pulsed dose of 6 hrs every other day measured at 120 hrs post dose by hemacytometric method; format: cell-based; how it was run: as §3

Sequence of Delta-type opioid receptor (Homo sapiens) (P41143 whole entry): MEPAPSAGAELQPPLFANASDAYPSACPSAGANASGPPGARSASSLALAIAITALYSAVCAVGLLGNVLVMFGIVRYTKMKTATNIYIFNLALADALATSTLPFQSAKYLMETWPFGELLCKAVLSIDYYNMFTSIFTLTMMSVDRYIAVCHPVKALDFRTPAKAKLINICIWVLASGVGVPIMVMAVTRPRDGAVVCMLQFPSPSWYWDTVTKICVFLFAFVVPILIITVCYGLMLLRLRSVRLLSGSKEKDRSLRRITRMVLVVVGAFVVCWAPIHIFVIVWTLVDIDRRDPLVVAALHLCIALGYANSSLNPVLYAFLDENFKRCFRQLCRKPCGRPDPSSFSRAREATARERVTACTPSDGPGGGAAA
T2 sequence (P35372 whole entry): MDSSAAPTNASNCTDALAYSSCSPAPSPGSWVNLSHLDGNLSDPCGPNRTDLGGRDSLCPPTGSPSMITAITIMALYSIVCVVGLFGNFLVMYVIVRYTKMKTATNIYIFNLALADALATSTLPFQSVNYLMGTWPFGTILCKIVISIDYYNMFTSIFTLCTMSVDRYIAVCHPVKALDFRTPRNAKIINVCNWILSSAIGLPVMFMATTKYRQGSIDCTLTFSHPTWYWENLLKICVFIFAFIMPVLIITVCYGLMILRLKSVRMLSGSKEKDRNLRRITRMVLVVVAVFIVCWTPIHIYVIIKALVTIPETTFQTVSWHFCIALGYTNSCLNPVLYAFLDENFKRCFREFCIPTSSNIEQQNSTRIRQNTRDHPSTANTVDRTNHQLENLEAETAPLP
T1 sequence (P41145 whole entry): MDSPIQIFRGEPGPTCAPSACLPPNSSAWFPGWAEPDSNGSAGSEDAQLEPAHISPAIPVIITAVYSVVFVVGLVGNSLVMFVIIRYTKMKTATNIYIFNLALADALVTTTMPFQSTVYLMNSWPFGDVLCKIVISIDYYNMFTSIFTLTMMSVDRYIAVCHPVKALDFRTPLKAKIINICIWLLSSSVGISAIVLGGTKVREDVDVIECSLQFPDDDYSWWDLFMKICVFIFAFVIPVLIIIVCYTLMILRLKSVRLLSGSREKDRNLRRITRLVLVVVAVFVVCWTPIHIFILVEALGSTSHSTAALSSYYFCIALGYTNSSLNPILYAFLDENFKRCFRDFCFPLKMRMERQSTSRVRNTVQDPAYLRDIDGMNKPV

Row | Compound | Cell growth increase (active/not active) (Chlorocebus aethiops [1]) | Activity [2] | Activity [3] | Activity (Mu-type opioid receptor [4]) | inhibition [5] | inhibition [6] | inhibition (INH) (Mu-type opioid receptor [7]) | Activity [8] | Activity [9] | Activity (Mu-type opioid receptor [10]) | inhibition (Chlorocebus aethiops [11]) | inhibition [12] | growth inhibition (GI) [13] | inhibition [14] | growth inhibition (GI) [15] | growth inhibition (GI) [16]
1 | COc1cc(/C=C/c2cc(O)c(O)c(CC=C(C)C)c2)c(C/C=C(\C)CCC=C(C)C)c(OC)c1 | inactive |  |  |  |  |  |  |  |  |  |  |  |  |  |  | 
2 | COc1cc(OC)c(C/C=C(\C)CCC=C(C)C)c(C(=O)Nc2cc(O)c(O)c(CC=C(C)C)c2)c1 |  | Not Active | inactive | inactive | inactive | inactive | Not Active | Not Active | inactive | inactive | Active | Active | Active | Active | Active | 
3 | COc1cc(OC)c(C/C=C(\C)CCC=C(C)C)c(C(=O)Nc2ccc(O)c(O)c2CC=C(C)C)c1 |  | Not Active | inactive | inactive | inactive | inactive | Not Active | Not Active | inactive | inactive | inactive | Active | Active |  |  | Active
4 | COc1cc(NC(=O)c2ccc(O)c(O)c2CC=C(C)C)c(C/C=C(\C)CCC=C(C)C)c(OC)c1 | Active | Not Active | inactive | inactive | inactive | inactive | Not Active | Not Active | inactive | inactive |  | Active | Active |  |  | 
5 | COc1cc(NC(=O)c2cc(O)c(O)c(CC=C(C)C)c2)c(C/C=C(\C)CCC=C(C)C)c(OC)c1 | Active | Not Active | inactive | inactive | inactive | inactive | Not Active | Not Active | inactive | inactive |  |  |  |  |  | 
6 | COc1cc(/C=C/c2ccc(O)c(O)c2CC=C(C)C)c(C/C=C(\C)CCC=C(C)C)c(OC)c1 | Active |  |  |  |  |  |  |  |  |  |  |  |  |  |  | 
7 | O=C1CC[C@@]2(O)[C@H]3Cc4ccc(O)c5c4[C@@]2(CCN3CC2CC2)[C@H]1O5 | Active |  |  |  |  |  |  |  |  |  |  |  | Active |  |  | 
